Consider 30 sequences from the array DNA melting data of Ke et al. (doi:10.1101/2024.01.08.574731).

The nature of data set [1]: folding enthalpy; higher = less favourable; fluorescence melt of hairpins on a sequencing array, two-state fit. The conditions noted are these: sodium 0.088 M. An outline of the steps:
(§1)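 Folding enthalpy and melting temperature were estimated with bootstrapped two-state fits and combined across four replicates by inverse-variance weighting, with fitted temperatures raised by 9.35 °C to match UV melts. The data were Cy3 fluorescence of library hairpins, with annealed Cy3 and quencher oligos, on a sequenced MiSeq flow cell in 50 mM Na-HEPES pH 8.0, 25 mM NaCl, imaged in 2.5 °C steps up to 60 °C and normalised to pre-quench Cy3 and control constructs.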

Data set [2] can be described thus: melting temperature; fluorescence melt of hairpins on a sequencing array, two-state fit, raised by 9.35 °C to match UV melts. The conditions noted are these: sodium 0.088 M. An outline of the steps:
as §1

Regarding CGAGACGGAAACGTTTCG (((.(((....))).))), in data set [1], the folding enthalpy is -41.5 kcal/mol. In addition, the Tm in data set [2] stood at 49.6 °C.

Take CGAGCCCGGAAACGGTCG (((..(((....)))))): the folding enthalpy in data set [1] was -20.9 kcal/mol. The Tm in data set [2] amounted to 37.5 °C.

CGAGCGGAAACGCAGTCG ((((((....)))..))): in data set [1], the folding enthalpy is -13.6 kcal/mol. In addition, the Tm in data set [2] was determined as 38.1 °C.

Regarding CGAGCGGAAACGCCTTCG ((((((....)))..))), the folding enthalpy in data set [1] is -10.7 kcal/mol. For the same sequence, the Tm in data set [2] worked out at 32 °C.

In the case of CGAGCGGAAACGCGGTCG ((((((....)))..))), in data set [1], the folding enthalpy was -14.9 kcal/mol. Moreover, the Tm in data set [2] amounted to 52.8 °C.

Take CGAGGACGGAAACGTTCG (((..(((....)))))): the folding enthalpy in data set [1] is -19.8 kcal/mol. The Tm in data set [2] worked out at 43.1 °C.

As for CGAGGCCGGAAACGGTCG (((..(((....)))))), in data set [1], the folding enthalpy was -19.7 kcal/mol. The Tm in data set [2] worked out at 48.5 °C.

For CGAGGGCGGAAACGCTCG (((..(((....)))))), the folding enthalpy in data set [1] is -16.9 kcal/mol. Moreover, in data set [2], the Tm stood at 48.5 °C.

Turning to CGATCCGGAAACGGTTCG (((.(((....))).))), the folding enthalpy in data set [1] is -32 kcal/mol. Also, in data set [2], the Tm was 49.8 °C.

For the sequence CGATCGCGGAAACGCTCG (((..(((....)))))), the folding enthalpy in data set [1] is -15.4 kcal/mol. The Tm in data set [2] was 36.8 °C.

In the case of CGATGTCGGAAACGATCG (((..(((....)))))), the folding enthalpy in data set [1] was -17.3 kcal/mol. Also, in data set [2], the Tm turned out to be 36.2 °C.

As for CGATTGAAAAATCG (((((....))))), in data set [1], the folding enthalpy was -27.8 kcal/mol. Also, the Tm in data set [2] turned out to be 46 °C.

As for CGCACCGGAAACGGAGCG (((.(((....))).))), the folding enthalpy in data set [1] is -37.2 kcal/mol. In data set [2], the Tm was 60.9 °C.

For CGCACGGAAACGTAAGCG ((((((....)))..))), the folding enthalpy in data set [1] was -34.5 kcal/mol. Further, the Tm in data set [2] worked out at 46.4 °C.

For the sequence CGCACGGAAACGTAGCG ((((((....))).))), in data set [1], the folding enthalpy was -30.4 kcal/mol. In addition, the Tm in data set [2] turned out to be 53.8 °C.

In the case of CGCACGGAAACGTCGCG ((((((....))).))), the folding enthalpy in data set [1] is -35.8 kcal/mol. Moreover, the Tm in data set [2] amounted to 51.1 °C.

On to CGCACGGAAACGTTGCG ((((((....))).))), for which the folding enthalpy in data set [1] is -37.7 kcal/mol. In addition, the Tm in data set [2] came out at 55.1 °C.

As to CGCAGGCGGAAACGCGCG (((..(((....)))))), in data set [1], the folding enthalpy is -23 kcal/mol. The Tm in data set [2] was 56.2 °C.

For the sequence CGCATCGGAAACGACGCG (((.(((....))).))), the folding enthalpy in data set [1] was -41.2 kcal/mol. Besides, the Tm in data set [2] turned out to be 51.6 °C.

On to CGCATGAAAATGCG (((((....))))), for which the folding enthalpy in data set [1] is -24.9 kcal/mol. For the same sequence, the Tm in data set [2] turned out to be 67.6 °C.

For the sequence CGCCCACGGAAACGTGCG (((..(((....)))))), in data set [1], the folding enthalpy is -12.3 kcal/mol. Also, the Tm in data set [2] is 37.1 °C.

As to CGCCCCCGGAAACGGGCG (((..(((....)))))), the folding enthalpy in data set [1] is -13.8 kcal/mol. The Tm in data set [2] was 54.3 °C.

CGCCCGGAAACGGACGCG ((((((....)))..))): the folding enthalpy in data set [1] was -12.2 kcal/mol. The Tm in data set [2] worked out at 50.2 °C.

Consider CGCCCGGAAACGGAGGCG ((((((....)))..))), for which the folding enthalpy in data set [1] was -32.5 kcal/mol. The Tm in data set [2] was determined as 53.8 °C.

On to CGCCCGGAAACGGGGGCG ((((((....)))..))), for which the folding enthalpy in data set [1] is -12.5 kcal/mol. Further, the Tm in data set [2] stood at 68.6 °C.

Consider CGCCCGGAAACGGTGGCG ((((((....)))..))), for which the folding enthalpy in data set [1] is -28.6 kcal/mol. Besides, the Tm in data set [2] was 54.9 °C.

For the sequence CGCCGCGGAAACGCCGCG (((.(((....))).))), in data set [1], the folding enthalpy was -14.9 kcal/mol. Moreover, in data set [2], the Tm was found to be 63.6 °C.

Consider CGCGAACGGAAACGTGCG (((..(((....)))))), for which the folding enthalpy in data set [1] was -47.6 kcal/mol. The Tm in data set [2] came out at 49.6 °C.

As for CGCGCGGAAACGCAGGCG ((((((....)))..))), in data set [1], the folding enthalpy was -28.6 kcal/mol. In addition, in data set [2], the Tm was 57.2 °C.

CGCGCGGAAACGCGAGCG ((((((....)))..))): in data set [1], the folding enthalpy is -12.1 kcal/mol. The Tm in data set [2] was determined as 60.7 °C.
